ChEMBL document CHEMBL4265907, “Design, synthesis and pharmacological evaluation of N4,N6-disubstituted pyrimidine-4,6-diamine derivatives as potent EGFR inhibitors in non-small cell lung cancer” (Eur J Med Chem, 2018)

Tests used:
[1] = target: Fibroblast growth factor receptor 1 (Homo sapiens) (UniProt P11362); experiment: Inhibition of N-terminal GST-tagged human FGFR1 cytoplasmic domain (398 to 822 residues) expressed in baculovirus expression system at […] using FAM-labeled peptide as substrate after 10 mins by mobility shift assay relative to control
How it was run: (§1)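 Caliper mobility-shift kinase assay. Kinase in kinase base buffer was preincubated with compound for 10 min at room temperature. FAM-labelled peptide and ATP at Km were then added, and the reaction ran at 28 °C until quenched with buffer. Screening concentration was 1 µM. Percent inhibition = (max − conversion)/(max − min) × 100, with DMSO as max and a low control as min.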

[2] = target: Vascular endothelial growth factor receptor 2 (Homo sapiens) (UniProt P35968); experiment: Inhibition of N-terminal GST-tagged human KDR cytoplasmic domain (790 to 1356 residues) expressed in baculovirus expression system at […] using FAM-labeled peptide as substrate after 10 mins by mobility shift assay relative to control; how it was run: as §1
Sequence of Vascular endothelial growth factor receptor 2 (Homo sapiens) (P35968 whole entry, the tested form may be a part): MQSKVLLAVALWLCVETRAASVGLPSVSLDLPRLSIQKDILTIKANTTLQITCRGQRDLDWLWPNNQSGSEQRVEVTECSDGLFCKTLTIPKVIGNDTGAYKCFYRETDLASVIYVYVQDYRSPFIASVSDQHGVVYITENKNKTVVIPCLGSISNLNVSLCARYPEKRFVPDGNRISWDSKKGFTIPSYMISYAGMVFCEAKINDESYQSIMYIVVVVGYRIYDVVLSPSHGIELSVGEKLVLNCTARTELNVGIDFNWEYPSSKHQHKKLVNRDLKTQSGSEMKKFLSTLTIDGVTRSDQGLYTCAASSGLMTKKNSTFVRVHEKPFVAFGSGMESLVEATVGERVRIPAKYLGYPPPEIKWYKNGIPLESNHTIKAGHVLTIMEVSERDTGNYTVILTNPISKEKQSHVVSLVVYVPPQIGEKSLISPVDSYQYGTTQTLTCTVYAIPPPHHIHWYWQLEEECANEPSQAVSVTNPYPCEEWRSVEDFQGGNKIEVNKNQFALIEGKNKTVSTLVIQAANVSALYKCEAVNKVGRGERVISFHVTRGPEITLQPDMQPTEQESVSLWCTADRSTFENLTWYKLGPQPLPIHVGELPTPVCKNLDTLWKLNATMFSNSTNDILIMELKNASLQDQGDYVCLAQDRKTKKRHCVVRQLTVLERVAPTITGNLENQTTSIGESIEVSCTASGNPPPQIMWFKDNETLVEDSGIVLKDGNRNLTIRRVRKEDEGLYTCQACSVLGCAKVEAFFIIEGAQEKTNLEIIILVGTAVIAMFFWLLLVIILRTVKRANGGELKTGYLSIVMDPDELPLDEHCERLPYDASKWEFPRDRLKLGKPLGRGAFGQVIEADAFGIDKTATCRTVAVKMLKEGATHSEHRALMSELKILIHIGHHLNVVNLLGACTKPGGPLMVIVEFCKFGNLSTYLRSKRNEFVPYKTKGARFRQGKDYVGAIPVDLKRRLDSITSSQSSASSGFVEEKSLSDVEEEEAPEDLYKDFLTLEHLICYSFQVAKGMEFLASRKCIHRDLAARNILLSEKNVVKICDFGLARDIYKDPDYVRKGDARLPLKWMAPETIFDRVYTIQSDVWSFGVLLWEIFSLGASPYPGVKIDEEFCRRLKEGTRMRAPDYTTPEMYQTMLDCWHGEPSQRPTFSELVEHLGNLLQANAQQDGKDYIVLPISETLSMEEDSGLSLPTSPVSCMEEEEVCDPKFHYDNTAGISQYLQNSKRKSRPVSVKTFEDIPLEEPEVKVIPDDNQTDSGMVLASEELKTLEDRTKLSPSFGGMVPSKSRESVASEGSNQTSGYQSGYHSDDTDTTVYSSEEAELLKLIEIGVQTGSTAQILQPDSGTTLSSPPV

[3] = target: Epidermal growth factor receptor (Homo sapiens, UniProt P00533); experiment: Inhibition of N-terminal GST-tagged wild type human EGFR cytoplasmic domain (669 to 1210 residues) expressed in baculovirus expression system using FAM-labeled peptide as substrate after 10 mins by mobility shift assay
Sequence of Epidermal growth factor receptor (Homo sapiens, UniProt P00533) (P00533 whole entry, the tested form may be a part): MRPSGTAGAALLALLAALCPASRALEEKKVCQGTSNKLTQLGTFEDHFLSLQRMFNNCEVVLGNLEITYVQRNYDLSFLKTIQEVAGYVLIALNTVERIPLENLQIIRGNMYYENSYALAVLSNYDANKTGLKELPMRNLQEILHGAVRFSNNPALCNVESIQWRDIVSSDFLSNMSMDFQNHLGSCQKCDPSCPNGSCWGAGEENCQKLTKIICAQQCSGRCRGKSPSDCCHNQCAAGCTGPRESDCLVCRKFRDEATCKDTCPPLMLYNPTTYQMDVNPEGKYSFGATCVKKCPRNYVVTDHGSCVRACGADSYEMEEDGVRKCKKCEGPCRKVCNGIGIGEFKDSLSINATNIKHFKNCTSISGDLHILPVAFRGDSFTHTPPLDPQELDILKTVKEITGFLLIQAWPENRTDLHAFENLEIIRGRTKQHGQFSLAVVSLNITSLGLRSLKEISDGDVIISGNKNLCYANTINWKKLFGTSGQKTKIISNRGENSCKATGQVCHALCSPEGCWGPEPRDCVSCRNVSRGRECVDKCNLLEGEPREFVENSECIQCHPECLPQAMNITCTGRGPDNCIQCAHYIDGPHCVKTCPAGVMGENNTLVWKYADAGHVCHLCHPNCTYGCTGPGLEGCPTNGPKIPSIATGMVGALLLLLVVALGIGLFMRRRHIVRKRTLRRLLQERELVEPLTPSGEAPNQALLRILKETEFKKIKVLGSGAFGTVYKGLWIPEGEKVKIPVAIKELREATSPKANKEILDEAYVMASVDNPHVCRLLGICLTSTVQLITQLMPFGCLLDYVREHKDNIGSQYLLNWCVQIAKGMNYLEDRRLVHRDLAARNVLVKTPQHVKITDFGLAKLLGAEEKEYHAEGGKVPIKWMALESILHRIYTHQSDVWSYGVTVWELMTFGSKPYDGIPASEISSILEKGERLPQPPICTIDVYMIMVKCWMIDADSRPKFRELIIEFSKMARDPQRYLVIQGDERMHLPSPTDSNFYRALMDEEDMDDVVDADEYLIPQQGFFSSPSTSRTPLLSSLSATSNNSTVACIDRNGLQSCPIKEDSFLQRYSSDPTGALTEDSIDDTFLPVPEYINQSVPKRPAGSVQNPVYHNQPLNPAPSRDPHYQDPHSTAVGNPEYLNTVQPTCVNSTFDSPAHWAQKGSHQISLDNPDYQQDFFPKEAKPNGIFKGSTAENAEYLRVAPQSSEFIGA

[4] = target: Epidermal growth factor receptor (Homo sapiens, UniProt P00533, DEL747/DEL747-750); experiment: Inhibition of N-terminal GST-tagged human EGFR del 747-750 mutant cytoplasmic domain expressed in baculovirus expression system using FAM-labeled peptide as substrate after 10 mins by mobility shift assay
Sequence of Epidermal growth factor receptor (Homo sapiens, UniProt P00533, DEL747/DEL747-750) (P00533 with tags, fused parts or gaps DEL747/DEL747-750 limits assumed): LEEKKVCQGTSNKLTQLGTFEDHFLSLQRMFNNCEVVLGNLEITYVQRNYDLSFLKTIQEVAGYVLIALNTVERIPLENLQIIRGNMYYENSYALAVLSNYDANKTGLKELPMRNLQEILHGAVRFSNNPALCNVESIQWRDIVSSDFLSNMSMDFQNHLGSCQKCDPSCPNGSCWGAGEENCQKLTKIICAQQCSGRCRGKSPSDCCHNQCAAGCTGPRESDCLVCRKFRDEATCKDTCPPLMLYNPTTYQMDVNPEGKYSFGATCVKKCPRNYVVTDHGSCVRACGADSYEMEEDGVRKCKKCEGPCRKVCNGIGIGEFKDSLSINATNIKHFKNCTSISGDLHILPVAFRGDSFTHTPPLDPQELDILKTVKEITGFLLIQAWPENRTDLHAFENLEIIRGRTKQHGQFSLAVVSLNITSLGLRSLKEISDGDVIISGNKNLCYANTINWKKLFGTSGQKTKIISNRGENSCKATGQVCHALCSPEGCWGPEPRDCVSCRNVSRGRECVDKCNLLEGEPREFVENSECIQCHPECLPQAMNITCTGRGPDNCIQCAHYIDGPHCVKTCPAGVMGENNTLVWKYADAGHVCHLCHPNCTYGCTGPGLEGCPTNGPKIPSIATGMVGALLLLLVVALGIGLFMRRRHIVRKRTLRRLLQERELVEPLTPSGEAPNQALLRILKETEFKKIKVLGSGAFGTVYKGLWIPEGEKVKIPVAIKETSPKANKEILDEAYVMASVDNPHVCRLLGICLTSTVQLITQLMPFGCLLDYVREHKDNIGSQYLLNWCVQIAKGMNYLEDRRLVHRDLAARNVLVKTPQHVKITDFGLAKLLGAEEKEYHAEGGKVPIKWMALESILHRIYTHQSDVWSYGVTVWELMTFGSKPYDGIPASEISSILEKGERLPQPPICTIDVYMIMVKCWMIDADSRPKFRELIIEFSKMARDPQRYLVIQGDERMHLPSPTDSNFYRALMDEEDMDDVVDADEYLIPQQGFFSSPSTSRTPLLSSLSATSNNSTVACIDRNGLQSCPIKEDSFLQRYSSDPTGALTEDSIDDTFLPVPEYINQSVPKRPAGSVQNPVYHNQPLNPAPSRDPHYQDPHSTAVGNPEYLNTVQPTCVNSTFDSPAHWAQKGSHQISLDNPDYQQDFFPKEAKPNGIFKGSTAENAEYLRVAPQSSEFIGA

inhibition [1]	inhibition [2]	Compound	IC50 [3]	IC50 [4]
-7.1%	11.3%	CCOC(=O)CCC(=O)Nc1cc(Nc2cccc(OC)c2)ncn1		
2.2%	6.1%	CCOc1cccc(Nc2cc(NC(=O)c3ccc(F)cc3)ncn2)c1		
-6.5%	2.5%	CC(C)OC(=O)CCC(=O)Nc1cc(Nc2ccc(F)cc2)ncn1		
-4.8%	7.3%	COc1ccc(/C=C/C(=O)Nc2cc(N3CCOCC3)ncn2)cc1		
-9.8%	0.6%	Clc1cccc(Nc2cc(Nc3cccc(Cl)c3)ncn2)c1		
-5.8%	-6.2%	O=C(Nc1cc(Nc2cccc(Cl)c2)ncn1)c1ccccc1		
4.2%	-0.6%	O=C(Nc1cc(Nc2cccc(Cl)c2)ncn1)c1ccc(F)cc1		
1.8%	6.1%	Fc1ccc(Nc2cc(Nc3ccc(Cl)cc3)ncn2)cc1		
-6.1%	1.7%	COc1ccc(/C=C/C(=O)Nc2cc(N3CCN(C)CC3)ncn2)cc1		
0.5%	16.8%	Fc1ccc(Nc2cc(Nc3ccc(F)cc3)ncn2)cc1		
-6.1%	7.7%	CN1CCN(c2cc(NC(=O)/C=C/c3ccc(F)cc3)ncn2)CC1		
-1.8%	10.1%	O=C(Nc1cc(N2CCOCC2)ncn1)c1ccccc1		
-4.8%	10.9%	Cc1ccc(Nc2cc(NC(=O)c3ccc(F)cc3)ncn2)cc1		
-3.4%	7.3%	Clc1ccc(Nc2cc(Nc3cccc(Cl)c3)ncn2)cc1		
5.9%	5.3%	CCOc1ccc(Nc2cc(NC(=O)c3ccc(F)cc3)ncn2)cc1		
-0.4%	9.3%	COc1cccc(Nc2cc(NC(=O)/C=C/c3ccccc3)ncn2)c1		
-3.6%	22.5%	CCOC(=O)CCC(=O)Nc1cc(Nc2ccc(Cl)cc2)ncn1		
-2.3%	11.3%	COc1ccc(Nc2cc(NC(=O)/C=C/c3ccc(F)cc3Br)ncn2)c([N+](=O)[O-])c1		
-3.6%	20%	Clc1cccc(Nc2cc(Nc3cccc(Br)c3)ncn2)c1		
-1.3%	-1.4%	O=C(Nc1cc(Nc2ccc(Cl)cc2)ncn1)c1ccccc1		
-2.7%	13.6%	COc1ccc(OC)c(Nc2cc(Nc3cc(OC)ccc3OC)ncn2)c1		
-8.8%	0.9%	COc1ccc(/C=C/C(=O)Nc2cc(Nc3ccc(Cl)cc3)ncn2)cc1		
-0.3%	-5%	O=C(/C=C/c1ccccc1)Nc1cc(Nc2ccc(N3CCOCC3)cc2)ncn1		

inhibition [1]	inhibition [2]	Compound	IC50 [3]	IC50 [4]
-5.4%	4.9%	CCOC(=O)c1ccc(Nc2cc(NC(=O)CCC(=O)O)ncn2)cc1		
1.5%	0.6%	CCOc1ccc(Nc2cc(NC(=O)/C=C/c3ccccc3)ncn2)cc1		
0.5%	-3.4%	COc1ccc(Nc2cc(NC(=O)c3ccc(F)cc3)ncn2)cc1		
8.7%	9.3%	COc1ccc(Nc2cc(NC(=O)/C=C/c3ccccc3)ncn2)cc1		
-2.3%	13.6%	CN1CCN(c2cc(NC(=O)CCCC(=O)O)ncn2)CC1		
-9.3%	0.9%	CCOC(=O)CCCC(=O)Nc1cc(Nc2cc(OC)ccc2OC)ncn1		
-3.6%	7.7%	CCOC(=O)CCC(=O)Nc1cc(Nc2ccc(S(N)(=O)=O)cc2)ncn1		
-4.9%	2.5%	COc1ccc(Nc2cc(NC(=O)/C=C/c3ccccc3)ncn2)c([N+](=O)[O-])c1		
-6.6%	4.9%	CCOC(=O)CCC(=O)Nc1cc(Nc2ccc(N3CCN(C)CC3)cc2)ncn1		
-2.3%	4.9%	CC(C)OC(=O)CCC(=O)Nc1cc(Nc2ccc(C(=O)OC(C)C)cc2)ncn1		
	20.5%	COc1cccc(Nc2cc(Nc3cccc(Br)c3)ncn2)c1		
-3.7%	1.3%	O=C(/C=C/c1ccccc1)Nc1cc(Nc2ccc(O)cc2)ncn1		
-0.4%	34.5%	CCNc1cc(Nc2cc(OC)ccc2OC)ncn1		
	10.9%	O=C(O)CCC(=O)Nc1cc(Nc2cccc(C(=O)O)c2)ncn1		
-2.8%	0.6%	O=C(/C=C/c1ccc(F)cc1Br)Nc1cc(Nc2ccc(N3CCOCC3)cc2)ncn1		
-5.4%	21.8%	CN1CCN(c2ccc(Nc3cc(NC(=O)/C=C/c4ccc(F)cc4)ncn3)cc2)CC1		
-3.9%	1.3%	O=C(/C=C/c1ccc(F)cc1)Nc1cc(Nc2ccc(N3CCOCC3)cc2)ncn1		
-9.3%	16.8%	O=C(O)CCCC(=O)Nc1cc(Nc2ccccc2Br)ncn1		
-4%	6.1%	COc1ccc(/C=C/C(=O)Nc2cc(Nc3ccc(Cl)cc3Cl)ncn2)cc1		
-5.3%	19.2%	O=C(O)CCC(=O)Nc1cc(Nc2cccc(Br)c2)ncn1		
-6%	-0.2%	COc1cccc(Nc2cc(NC(=O)c3ccccc3)ncn2)c1		
	18.8%	CN1CCN(c2ccc(Nc3cc(NC(=O)CCC(=O)O)ncn3)cc2)CC1		
2.6%	19.7%	CCOC(=O)CCC(=O)Nc1cc(Nc2cccc(C(=O)OCC)c2)ncn1		

inhibition [1]	inhibition [2]	Compound	IC50 [3]	IC50 [4]
0.5%	12.4%	COc1cccc(Nc2cc(NC(=O)CCC(=O)O)ncn2)c1		
3.1%	10.1%	O=C(/C=C/c1ccc(F)cc1)Nc1cc(Nc2ccc(Cl)cc2)ncn1		
5.2%	8.9%	COc1ccc(Nc2cc(NC(=O)c3ccccc3)ncn2)c([N+](=O)[O-])c1		
0.7%	20.4%	CCOc1ccc(Nc2cc(NC(=O)/C=C/c3ccc(OC)cc3)ncn2)cc1		
-5%	4.9%	CCCC(C)OC(=O)CCC(=O)Nc1cc(Nc2cccc(C(=O)OC(C)CCC)c2)ncn1 (stereo unspecified)		
-1.3%	8.5%	Clc1ccc(Nc2cc(Nc3ccc(Cl)cc3)ncn2)cc1		
-8.2%	6.5%	COc1ccc(OC)c(Nc2cc(Nc3ccc(Cl)cc3)ncn2)c1		
-2.9%	2.5%	O=C(/C=C/c1ccc(F)cc1)Nc1cc(Nc2ccc(Cl)cc2Cl)ncn1		
4.3%	20.8%	COc1cccc(Nc2cc(NC(=O)c3ccc(F)cc3)ncn2)c1		
-1.1%	1.7%	CCOC(=O)CC(=O)Nc1cc(Nc2ccc(F)cc2)ncn1		
-5.4%	8.5%	COc1ccc(/C=C/C(=O)Nc2cc(Nc3cccc(Br)c3)ncn2)cc1		
-3.6%	0.6%	O=C(O)CCC(=O)Nc1cc(Nc2cccc(Cl)c2)ncn1		
-4.6%	15.2%	O=C(/C=C/c1ccc(F)cc1Br)Nc1cc(Nc2ccc(Cl)cc2Cl)ncn1		
	13.6%	CCOC(=O)CCC(=O)Nc1cc(NCCc2cccs2)ncn1		
3.5%	1.7%	O=C(Nc1cc(Nc2ccc(N3CCOCC3)cc2)ncn1)c1ccc(F)cc1		
-4.1%	16.4%	CCOC(=O)c1c(Nc2cc(NC(=O)CCC(=O)OC(C)C)ncn2)sc2c1CCCC2		
0%	3.7%	CCOC(=O)c1ccc(Nc2cc(Nc3ccc(C(=O)OCC)cc3)ncn2)cc1		
-7.1%	5.7%	O=C(/C=C/c1ccc(F)cc1Br)Nc1cc(N2CCOCC2)ncn1		
-4.6%	6.5%	CCOC(=O)CCC(=O)Nc1cc(Nc2ccc(C(=O)OCC)cc2)ncn1		
-4%	12.8%	COc1cccc(Nc2cc(Nc3ccc(Cl)cc3)ncn2)c1		
-8.8%	9.7%	CCOC(=O)CCC(=O)Nc1cc(Nc2cc(OC)ccc2OC)ncn1		
-5.3%	-1.4%	Clc1ccc(Nc2cc(Nc3ccc4[nH]ncc4c3)ncn2)cc1		

Compound	inhibition [1]	inhibition [2]	IC50 [3]	IC50 [4]
O=C(O)CCCC(=O)Nc1cc(Nc2ccc(Cl)cc2)ncn1	-7.2%	18%	> 10000 nM	944 nM
COc1ccc(OC)c(Nc2cc(NCCc3cccs3)ncn2)c1	-8.2%	14.6%	125 nM	102 nM
COc1cccc(Nc2cc(Nc3ccc(S(N)(=O)=O)cc3)ncn2)c1	-8.8%	12.4%	> 10000 nM	1230 nM
O=C(O)CCCC(=O)Nc1cc(Nc2cccc(Br)c2)ncn1	-1.1%	6.5%	70 nM	> 10000 nM
CCCC(C)OC(=O)CCC(=O)Nc1cc(Nc2cccc(Br)c2)ncn1 (stereo unspecified)	-4.9%	14.8%		
CCNc1cc(Nc2cccc(Cl)c2)ncn1	-7.7%	6.9%	170 nM	> 10000 nM
COc1ccc(OC)c(Nc2cc(Nc3ccc(S(N)(=O)=O)cc3)ncn2)c1	-8.2%	26.2%	779 nM	467 nM
COc1ccc(OC)c(Nc2cc(NC(=O)CCCC(=O)O)ncn2)c1	-3.7%	23.6%	68 nM	> 10000 nM
CCOC(=O)c1ccc(Nc2cc(Nc3cccc(OC)c3)ncn2)cc1	-9.3%	11.7%	> 10000 nM	1190 nM
